Test results from ChEMBL document CHEMBL1138762, “Novel cyclooxygenase-1 inhibitors discovered using affinity fingerprints” (J Med Chem, 2004).

target: T1, Prostaglandin G/H synthase 1 (Ovis aries) (UniProt P05979); experiment: In vitro inhibitory activity against ovine cyclooxygenase-1 (COX-1) at 200 uM; Inactive; conditions: not given
T1 sequence (whole entry): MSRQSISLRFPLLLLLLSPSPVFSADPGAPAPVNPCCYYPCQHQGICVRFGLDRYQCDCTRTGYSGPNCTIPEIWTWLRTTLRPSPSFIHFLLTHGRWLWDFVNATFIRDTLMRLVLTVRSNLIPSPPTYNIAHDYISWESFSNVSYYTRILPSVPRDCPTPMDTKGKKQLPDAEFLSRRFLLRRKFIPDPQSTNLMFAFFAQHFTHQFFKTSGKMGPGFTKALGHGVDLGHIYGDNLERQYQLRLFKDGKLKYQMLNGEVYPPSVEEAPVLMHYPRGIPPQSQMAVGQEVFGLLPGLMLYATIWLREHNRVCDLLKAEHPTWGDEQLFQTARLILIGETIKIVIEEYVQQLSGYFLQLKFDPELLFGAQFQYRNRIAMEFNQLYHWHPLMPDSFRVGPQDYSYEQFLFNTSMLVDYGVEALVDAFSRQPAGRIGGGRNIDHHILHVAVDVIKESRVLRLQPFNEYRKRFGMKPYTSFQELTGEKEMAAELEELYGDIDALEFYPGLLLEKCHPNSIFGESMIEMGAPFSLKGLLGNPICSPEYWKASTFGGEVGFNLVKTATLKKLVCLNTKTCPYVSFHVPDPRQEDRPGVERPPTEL

| SMILES | inhibition [%] |
| --- | --- |
| COc1ccc2c(c1)c(CC(=O)OCC(=O)O)c(C)n2C(=O)c1ccc(Cl)cc1 | < 50 |
| COc1ccc2cc(CC(=O)O)ccc2c1 | < 50 |
| CCc1cccc2c3c([nH]c12)C(CC)(CC(=O)O)OCC3 (configuration not stated) | < 50 |
| O=C(O)c1cc(-c2ccc(F)cc2F)ccc1O | < 50 |
| COc1ccc2c(c1)c(CC(=O)O)c(C)n2C(=O)c1ccc(Cl)cc1 | < 50 |
| COc1ccc2cc([C@H](C)C(=O)O)ccc2c1 | < 50 |
| CC(C(=O)O)c1cccc(C(=O)c2ccccc2)c1 (configuration not stated) | < 50 |
| CC(C(=O)O)c1ccc(N2Cc3ccccc3C2=O)cc1 (configuration not stated) | < 50 |
| CC(C(=O)O)c1ccc(N2CC=CC2)c(Cl)c1 (configuration not stated) | < 50 |
| CN1C(C(=O)Nc2ccccn2)=C(O)c2ccccc2S1(=O)=O | < 50 |
| CCCCC1C(=O)N(c2ccccc2)N(c2ccccc2)C1=O | < 50 |
| Cc1cc(NC(=O)C2=C(O)c3ccccc3S(=O)(=O)N2C)no1 | < 50 |
| CC(C)Cc1ccc(C(C)C(=O)O)cc1 (configuration not stated) | < 50 |

target: T1, Prostaglandin G/H synthase 1 (Ovis aries); conditions: 200 uM

| SMILES | inhibition [%] |
| --- | --- |
| O=C(O)Cc1ccccc1Nc1c(Cl)cccc1Cl | < 50 |

target: T2, Prostaglandin G/H synthase 1 (Ovis aries, UniProt P05979); experiment: In vitro inhibitory activity against ovine cyclooxygenase-1 (COX-1); conditions: not given
T2 sequence (P05979 whole entry): T1 sequence (whole entry)
How it was run: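 Ovine COX-1 (0.17 unit/μL final) with heme (1 μM final) in Tris-HCl pH 8 buffer, preincubated with compound 10 min at room temperature. Started with saturating TMPD, then arachidonic acid to 10 μM, 5 min at room temperature. Absorbance increase at 590 nm. Half-log steps over −log[M] 9.0–3.5, DMSO 3% final. IC50 from nonlinear Hill fit, mean ± SEM of 2–5 determinations.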

| SMILES | IC50 [µM] |
| --- | --- |
| COc1c(O)ccc2c1oc1ccccc12 | 29 |
| O=C(Nc1ccccc1O)c1ccccc1Cl | 69 |
| O=C(c1ccccc1)c1ccc(O)c(C(=O)c2ccccc2)c1O | 6 |
